Assay outcomes: PubChem, Johns Hopkins Ion Channel Center
KCNQ1 inh = blocks the human KCNQ1 potassium channel. P51787. CHO-K1 KCNQ1, FluxOR thallium flux fluorescence; stronger effect = higher value. B-score at 10 µM. hit rate 1.3% among 310,000. AID 2642;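 active = compounds whose thallium flux B-score, printed positive for inhibition, exceeds three library SD while starting fluorescence stays within three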;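 note: channel opened by potassium depolarization with thallium stimulus after 20 min compound exposure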
hERG rescue = shields human hERG channel from block by proarrhythmic agents; Q12809; CHO-hERG, FluxOR thallium flux, dofetilide IC70 present; activation (rescue from dofetilide block), less the hit threshold, % at 10 µM; hit rate 0.51% among 310,000; AID 1511;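 active = activation above the mean of controls blocked by dofetilide plus 5 SD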;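 note: thallium influx through hERG after potassium depolarization seen as dye fluorescence rise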
KCNK9 inh = blocks the human KCNK9 two-pore domain potassium channel | Q9NPC2 | hit rate 1.2% among 310,000 | B-score at 10 µM | HEK293 KCNK9, FluxOR thallium flux fluorescence; stronger effect = lower value | AID 488922;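 active = ratio B-score over 3 SD below the library mean, with starting fluorescence within 5 SD of its mean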;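 note: negative B-score means less thallium flux so channel inhibition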
KCNK3 inh = human KCNK3 channel inhibition, primary screen; O14649; CHO-KCNK3 thallium flux, FluxOR fluorescence; stronger effect = lower value; B-score at 10 µM; hit rate 0.84% among 340,000; AID 602410;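 active = B-score under library mean minus 4 SD, starting fluorescence ratio at most library mean plus 5 SD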;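 note: more negative B-score means stronger inhibition of thallium flux through KCNK3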
Target sequence (O14649 whole entry, looked up): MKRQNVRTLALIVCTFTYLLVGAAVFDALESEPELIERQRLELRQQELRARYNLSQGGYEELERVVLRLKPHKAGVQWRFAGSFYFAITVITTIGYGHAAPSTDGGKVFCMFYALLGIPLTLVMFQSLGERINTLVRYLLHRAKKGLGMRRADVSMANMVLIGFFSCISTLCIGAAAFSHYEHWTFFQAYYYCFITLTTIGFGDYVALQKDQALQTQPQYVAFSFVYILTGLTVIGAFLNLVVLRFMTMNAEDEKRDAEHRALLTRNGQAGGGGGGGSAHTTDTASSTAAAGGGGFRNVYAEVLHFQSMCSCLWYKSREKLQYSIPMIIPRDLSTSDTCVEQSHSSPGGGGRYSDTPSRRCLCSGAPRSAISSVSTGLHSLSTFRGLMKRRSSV
KCNQ1 act = potentiates or activates the human KCNQ1 potassium channel; CHO-K1 KCNQ1, thallium flux FluxOR fluorescence; stronger effect = higher value; B-score at 10 µM; hit rate 0.35% among 310,000; AID 2648;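 active = fluorescence ratio B-score, a plate-corrected score, at least three library SD, with initial intensity B-score within 5 SD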
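System: Stable KCNQ1 CHO-K1 line | Incubation: 90 min dye loading and 20 min compound exposure, both at room temperature | Measure: Ratio B score | Medium: Assay buffer for compound exposure, DMSO matched across wells | Compound dosing: Single-concentration screen | Probe or stimulus: K+/Tl+ depolarizing stimulus | Measured by: Kinetic FluxOR fluorescence, 10 s baseline plus 110 s post-stimulus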
Hits are given with their value; . = inactive; / = not tested or not shown. Sampled rows, rich in hits. Any-hit rate of the full collection: about 3.1%.

SMILES	KCNQ1 inh	hERG rescue	KCNK9 inh	KCNK3 inh	KCNQ1 act
CN(C(=S)NC(=O)c1ccc(Cl)cc1)C1CCCCC1	.	.	.	.	12
CC12CCC(C/C1=N\N=C1\NC(=O)/C(=C\c3ccc(Cl)cc3)S1)C2(C)C (stereo unspecified)	.	7.0	.	.	21
CC(C)(C)c1cc(CP(=O)(c2ccccc2)c2ccccc2)cc(C(C)(C)C)c1O	6	.	.	.	.
COc1cccc(C(=O)CC(=O)C(=O)Nc2ccc(C)cc2Cl)c1	.	31	.	.	.
CCCc1cc2c(cc1NC(=O)c1ccc(C(C)(C)C)cc1)OCO2	.	.	-7.75	.	.
Cc1ccc(N2C(SCC(=O)O)=NC(=Nc3cccc(C)c3)C23CCCC3)cc1	.	.	.	.	.
S=C(NNc1ccnc2cc(Cl)ccc12)Nc1ccccc1Cl	8	.	.	.	.
CC(C)CC(=O)Nc1cccc(-c2nc3ccccc3o2)c1	.	.	-7.7	.	.
CC(=O)N[C@@H](CC(=O)N[C@H](CCC(=O)O)C(=O)O)C(=O)O	/	/	/	.	/
Cc1ccsc1C(=O)OCC(=O)NCc1ccc(Cl)cc1	/	/	/	.	/
CN1CCN(C(=S)c2ccc(-c3cc(Cl)ccc3Cl)o2)CC1	.	.	.	.	.
Cc1cc(C)c2ccc(C)[n+]([O-])c2c1O	.	.	.	.	8
O=C(C[C@@H]1C/C=C\CCC(=O)OC[C@@H]2CCCN2C1=O)N[C@@H](CO)Cc1ccccc1	/	/	/	.	/
CCn1c(/C=C/c2ccc(O)cc2)nc2ccccc2c1=O	.	.	.	.	.
CCCOC(=O)/C(C(N)=NCc1ccccc1)=C(\O)OCCC	.	.	-6.6	.	.
O=C(/C=C/c1cn(-c2ccccc2)nc1-c1cccnc1)N1CCCCC1	.	.	.	.	.
CCOC(=O)C1=C(C)Nc2sc(C(=O)c3ccc(OC)cc3)c(N)c2C1c1ccc(C(=O)OC)cc1 (stereo unspecified)	.	.	-6.7	.	.
O=C(COC(=O)c1cccnc1Cl)NC(=O)c1ccc(OC(F)F)cc1	/	/	/	.	/
OCC1OC(n2cnc3c(/C=C(\O)c4ccccc4)ncnc32)C(O)C1O (stereo unspecified)	/	/	/	.	/
COc1ccc(CC(=O)Nc2nc(-c3cccnc3)cs2)cc1	.	.	.	.	.
CC(=O)N1N=C(c2ccncc2)CC1c1ccccc1O (stereo unspecified)	.	.	.	.	.
CCCN1C(=O)/C(=C\C=C2/C=CN(CC)c3ccccc32)SC1=S	.	.	.	.	.
CC(=O)C1=C(C)OC(N)=C(C#N)C1c1cccc2ccccc12 (stereo unspecified)	.	.	.	.	.
S=C(Nc1ccc(Cl)cc1)NC1CC2CCCC(C1)N2C1CCCC1 (stereo unspecified)	.	5.6	.	.	.
CCSc1nnc(NC(=O)NC(C)(C(F)(F)F)C(F)(F)F)s1	.	.	.	.	.
SMILES	KCNQ1 inh	hERG rescue	KCNK9 inh	KCNK3 inh	KCNQ1 act
CN(C)c1ccc(/C=C/C(O)=C2/C(=O)N(C)C3(C)CC2c2ccccc2O3)cc1 (stereo unspecified)	7	.	.	/	.
CN1CCc2c(OCc3ccc(F)cc3)cccc2C1=O	.	.	.	.	.
COc1ccccc1N1CCN(C2CCCN(Cc3cccc(O)c3)C2)CC1 (stereo unspecified)	.	.	.	.	.
COc1ccc(C(=O)CC(=O)C(=O)Nc2ccc(C)cc2Cl)cc1	.	56	.	.	.
Cc1ccc(CCNS(=O)(=O)c2ccc3c(c2)NC(=O)C(C)C(=O)N3)cc1 (stereo unspecified)	.	.	.	.	.
Cc1c(CCOC(=O)CC23CC4CC(CC(C)(C4)C2)C3)sc[n+]1CC(=O)c1ccccc1	11	.	.	.	.
CC1(c2ccccc2)CC(C)(C)N2C(=O)/C(=C3\SC(=S)NC3=O)c3cccc1c32 (stereo unspecified)	.	.	.	.	81
COc1ccc(-c2cc(C(F)(F)F)nc(N)n2)cc1	.	.	.	.	.
CCOc1ccc(/C=C2/SC(=O)NC2=S)cc1	.	37	.	.	112
CN(C(=O)/C(N=Nc1cccc(C(F)(F)F)c1)=C(\O)C(F)(F)F)c1ccccc1	6	.	.	.	.
N=C1S/C(=C\c2ccc(-c3cccc(Cl)c3)o2)C(=O)N1c1nccs1	.	26	.	.	.
O=C(CCN1CCc2ccccc2CC1)c1ccc2c(c1)OCCO2	.	.	.	.	10
CCc1ccc(OCc2nnc(SCC(=O)NC3CCCCC3)o2)cc1	.	.	.	.	.
O=C(NC(Cc1ccccc1)c1ccc2c(c1)OCCCO2)c1ccccc1 (stereo unspecified)	.	.	.	.	.
O=S(=O)(c1ccc(F)c(F)c1)N1CCC2(CC1)OCCO2	.	.	.	.	.
O=C(NC(=S)N1CCc2ccccc21)c1ccccc1Br	.	52.3	.	.	45
CCN1C(=O)[C@H]2[C@@H](c3ccc(C)cc3)N3C(=O)N(c4ccc(C(F)(F)F)cc4)C(=O)[C@@]3(CC(C)C)[C@H]2C1=O	.	.	-7.55	.	.
CC(Oc1ccc(Cl)cc1Cl)C(=O)NC(=S)N1CCc2ccccc21 (stereo unspecified)	.	27.6	.	.	9
CC(C)(C)NCC(O)COc1ccccc1C(=O)CCc1ccccc1 (stereo unspecified)	.	.	.	.	.
CCOC(=O)C1CCCN(C(=O)C2CCN(S(=O)(=O)c3ccc4ccccc4c3)CC2)C1 (stereo unspecified)	.	.	.	.	10
O=C(Nc1ccccc1)OCCOc1ccccc1	.	.	.	.	.
O=[N+]([O-])c1ccccc1CN1CCN(S(=O)(=O)Cc2ccccc2)CC1	.	.	.	.	.
CC(CCc1ccc(O)cc1)NCCC(c1ccccc1)c1ccccc1 (stereo unspecified)	.	.	.	.	.
CCN1C(=O)/C(=C/c2cccs2)SC1=Nc1ccc(OC)cc1	.	.	.	.	.
CCc1sc(N(C(=O)Cc2ccccc2)c2ccccc2)nc1-c1ccccc1	.	.	.	.	.
SMILES	KCNQ1 inh	hERG rescue	KCNK9 inh	KCNK3 inh	KCNQ1 act
CCCCCC(=O)Nc1cccc(-c2nc3ncccc3o2)c1	.	.	-7.4	.	.
CCOC(=O)c1sc(NC(=S)NC(=O)c2ccccc2)nc1C	.	24	.	.	23
COc1cc(C(=S)N2CCN(c3cccc(Cl)c3)CC2)ccc1O	.	5.8	.	.	.
COc1ccc(NC(=O)c2nc[nH]c2C(=O)N2CCN(c3ccccc3)CC2)cc1	.	5.7	.	.	.
COc1ccc(-c2noc(CSc3ccccc3)n2)cc1OC	.	.	.	.	.
COC(=O)NC(=S)Nc1ccc(Oc2ccc(Cl)cc2Cl)c(Cl)c1	.	.	.	.	16
COc1cccc(N(CC(=O)Nc2ccccc2C(=O)N2CCCC2)S(C)(=O)=O)c1	.	.	.	.	.
C/C(=C/CCC(C)C1CCC2(C)C3CCC4C(C)(C)C(=O)CCC4(C)C3=CCC12C)C(=O)O (stereo unspecified)	.	9.5	.	/	29
